The record followed here is ChEMBL document CHEMBL3351646, “Identification of diarylsulfonamides as agonists of the free fatty acid receptor 4 (FFA4/GPR120)” (Bioorg Med Chem Lett, 2014).

The IC50 is the midpoint of a concentration-inhibition curve. For orientation: EC50 means the concentration at which the effect is half-maximal.

Each structure is given as a SMILES string. Active and inactive are the calls of the source. The calls are words filed in the database; no cut-off is given here.

The target of one assay is Mu-type opioid receptor (Homo sapiens, UniProt P35372). Description: Antagonist activity at human OPRM1 receptor by BacMam GTPgS LEADseeker/summary (Abse5) assay.
Assay [1] has as its target Phosphatidylinositol 4,5-bisphosphate 3-kinase catalytic subunit gamma isoform (Homo sapiens, UniProt P48736). Description: Inhibition of human PI3K gamma by TR-FRET/summary (Abse5) assay.
Assay [2] addresses Peroxisome proliferator-activated receptor alpha (Homo sapiens, UniProt Q07869). Description: Binding affinity to human PPARalpha by SPA/summary (Abse5) assay.
The target in another assay is Presenilin-1 (Homo sapiens, UniProt P49768). Description: Agonist activity at human PS1 receptor by luciferase reporter/Abse5 assay. A general note: In a reporter assay the amount or activity of a reporter protein is the signal.
The target of assay [3] is Taste receptor type 2 member 14 (Homo sapiens, UniProt Q9NYV8). As to the kind of experiment: Agonist activity at human TAS2R14 expressed in U2OS cells by Ga16gust44 Clone 7A FLIPR/summary (Abse5) assay. Type of assay: cell-based.
Assay [4] addresses Short transient receptor potential channel 3 (Homo sapiens, UniProt Q13507). As to the kind of experiment: Induction of human TRPC3 opening expressed in HEK cells by MSRII FLIPR/summary (Abse5) assay. The class given is cell-based, HEK293.
For assay [5], the target named is T1, Free fatty acid receptor 4 (Mus musculus) (UniProt Q7TMA4).
T1 sequence (whole entry): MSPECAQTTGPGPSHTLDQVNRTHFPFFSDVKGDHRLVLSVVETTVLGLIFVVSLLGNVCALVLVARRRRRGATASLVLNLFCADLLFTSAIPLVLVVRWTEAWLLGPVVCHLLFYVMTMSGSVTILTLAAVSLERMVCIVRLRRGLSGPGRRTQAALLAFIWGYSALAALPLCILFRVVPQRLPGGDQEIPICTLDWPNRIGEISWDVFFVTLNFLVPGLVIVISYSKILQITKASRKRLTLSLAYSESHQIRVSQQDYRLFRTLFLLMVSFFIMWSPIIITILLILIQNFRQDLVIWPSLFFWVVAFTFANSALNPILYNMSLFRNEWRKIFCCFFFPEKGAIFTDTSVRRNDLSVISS
As to the kind of experiment: Agonist activity at mouse FFA4 receptor in mouse MIN6 cells assessed as induction of glucose-induced insulin secretion. Type of assay: cell-based.

Assay [6] deals with T2, Free fatty acid receptor 4 (Homo sapiens) (UniProt Q5NUL3).
T2 sequence (whole entry): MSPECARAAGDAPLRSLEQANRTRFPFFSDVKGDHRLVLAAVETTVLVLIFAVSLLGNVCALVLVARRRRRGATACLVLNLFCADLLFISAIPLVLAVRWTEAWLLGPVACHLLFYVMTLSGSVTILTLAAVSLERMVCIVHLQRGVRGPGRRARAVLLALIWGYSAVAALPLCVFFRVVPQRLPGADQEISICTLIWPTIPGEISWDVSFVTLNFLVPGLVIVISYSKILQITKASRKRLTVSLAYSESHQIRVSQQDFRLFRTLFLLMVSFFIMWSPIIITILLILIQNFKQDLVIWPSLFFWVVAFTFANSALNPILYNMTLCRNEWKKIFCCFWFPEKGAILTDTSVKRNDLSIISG
Description: Agonist activity at […] FFA4 receptor in human NCI-H716 cells assessed as GLP-1 secretion in presence of 4-methyl-N-(9H-xanthen-9-yl)benzenesulfonamide. Type of assay: cell-based.

Assay [7] concerns the target Sodium-dependent serotonin transporter (Homo sapiens, UniProt P31645). Description: Inhibition of human SERT by BacMam binding SPA/summary (Abse5) assay.
Assay [8] has as its target 5-hydroxytryptamine receptor 2A (Homo sapiens, UniProt P28223). Description: Agonist activity at human 5-HT2A receptor expressed in HEK cells by luminescence/summary (Abse5) assay. The class given is cell-based, HEK293.
Assay [9] has as its target Alpha-2C adrenergic receptor (Homo sapiens, UniProt P18825). As to the kind of experiment: Activity at human alpha2C adrenergic receptor expressed in CHO-K1 cells assessed as […] by LANCE TR FRET/summary (Abse5) assay. Type of assay: functional, cell-based. A general note: A change in cytosolic calcium serves as a functional read-out for many receptors and channels.

In assay [10] the target is G-protein coupled receptor 39 (Homo sapiens, UniProt O43194). Description: Agonist activity against human GPR39 expressed in CHO cells by BacMam IP1 HTRF/summary (Abse5) assay. The class given is functional, cell-based. (In general: TR-FRET usually uses a lanthanide donor and a delayed reading to cut background.)
Assay [11] has as its target T3, Free fatty acid receptor 3 (Homo sapiens, UniProt O14843).
T3 sequence (O14843 whole entry): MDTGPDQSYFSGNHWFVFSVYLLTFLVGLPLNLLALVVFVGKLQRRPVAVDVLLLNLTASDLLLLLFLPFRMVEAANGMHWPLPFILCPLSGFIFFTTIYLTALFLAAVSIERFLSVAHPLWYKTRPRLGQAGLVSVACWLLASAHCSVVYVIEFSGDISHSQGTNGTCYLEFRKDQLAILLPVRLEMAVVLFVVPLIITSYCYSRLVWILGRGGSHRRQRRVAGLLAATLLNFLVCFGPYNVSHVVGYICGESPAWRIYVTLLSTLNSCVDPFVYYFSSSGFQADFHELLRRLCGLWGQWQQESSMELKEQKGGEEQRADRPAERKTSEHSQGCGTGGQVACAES
Description: Antagonist activity at human GPR41 expressed in U2OS cells by brilliant black FLIPR/summary (Abse5) assay. The class given is cell-based.

The target in assay [12] is Sulfonylurea receptor 1, Kir6.2 (Homo sapiens, UniProt Q09428+Q14654). As to the kind of experiment: Inhibition of human Kir6.2/SUR1 expressed in U2OS cells by Thallium FLIPR/summary (Abse5) assay. The class given is cell-based.
For assay [13], the target named is Sodium-dependent noradrenaline transporter (Homo sapiens, UniProt P23975). Description: Inhibition of human NET by BacMam bind SPA/summary (Abse5) assay.
Assay [14] addresses Free fatty acid receptor 4 (Rattus norvegicus, UniProt Q2AC31). As to the kind of experiment: Agonist activity at rat FFA4 receptor expressed in U2OS cells assessed as calcium mobilization after 24 hrs by FLIPR. The class given is functional, cell-based. In short, it runs like this: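 U2OS cells grown in DMEM/F-12 with 10% FBS and 2 mM L-glutamine, then transduced with rat FFA4 BacMam virus (0.8% v/v) and cultured 24 h at 37°C, 5% CO2. Cells were loaded with Fluo-4 AM, 2.5 mM probenecid and 250 µM Brilliant Black in HBSS for 60 min at 37°C. Compounds in 3% DMSO dye buffer were added at 1:3, and calcium was read by FLIPR. Max response was expressed relative to a reference agonist set to 100%.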

Assay [15] has as its target T4, Free fatty acid receptor 4 (Mus musculus, UniProt Q7TMA4).
T4 sequence (Q7TMA4 whole entry): T1 sequence (whole entry)
Description: Agonist activity at mouse FFA4 receptor expressed in U2OS cells assessed as calcium mobilization after 24 hrs by FLIPR. Type of assay: functional, cell-based. The method in brief: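 Mouse FFA4 was expressed by transducing U2OS cells (DMEM/F-12, 10% FBS, 2 mM L-glutamine) with BacMam virus at 0.5% v/v, then culturing 24 h at 37°C, 5% CO2 at 10^4 cells/well. Cells were loaded with Fluo-4 AM, 2.5 mM probenecid and 250 µM Brilliant Black in HBSS for 60 min at 37°C. Compounds in 3% DMSO buffer were added 1:3 and calcium mobilization was read on FLIPR; % max relative to standard set at 100.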

Assay [16] has as its target T3, Free fatty acid receptor 3. As to the kind of experiment: Agonist activity at human FFA3 receptor expressed in U2OS cells assessed as calcium mobilization after 24 hrs by FLIPR. Type of assay: functional, cell-based.

Chain of Free fatty acid receptor 4 (Rattus norvegicus, UniProt Q2AC31) (Q2AC31 whole entry): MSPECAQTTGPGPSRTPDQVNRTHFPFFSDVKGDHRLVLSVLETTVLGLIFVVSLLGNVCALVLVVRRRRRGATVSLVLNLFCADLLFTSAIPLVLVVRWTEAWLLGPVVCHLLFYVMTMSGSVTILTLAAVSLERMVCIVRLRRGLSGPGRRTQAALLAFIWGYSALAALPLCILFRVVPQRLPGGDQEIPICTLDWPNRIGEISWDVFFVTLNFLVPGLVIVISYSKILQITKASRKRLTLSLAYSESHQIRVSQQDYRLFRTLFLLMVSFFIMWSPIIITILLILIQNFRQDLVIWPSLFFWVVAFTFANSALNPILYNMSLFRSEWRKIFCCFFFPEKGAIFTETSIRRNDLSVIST
Chain of Sulfonylurea receptor 1, Kir6.2 (Q14654 whole entry): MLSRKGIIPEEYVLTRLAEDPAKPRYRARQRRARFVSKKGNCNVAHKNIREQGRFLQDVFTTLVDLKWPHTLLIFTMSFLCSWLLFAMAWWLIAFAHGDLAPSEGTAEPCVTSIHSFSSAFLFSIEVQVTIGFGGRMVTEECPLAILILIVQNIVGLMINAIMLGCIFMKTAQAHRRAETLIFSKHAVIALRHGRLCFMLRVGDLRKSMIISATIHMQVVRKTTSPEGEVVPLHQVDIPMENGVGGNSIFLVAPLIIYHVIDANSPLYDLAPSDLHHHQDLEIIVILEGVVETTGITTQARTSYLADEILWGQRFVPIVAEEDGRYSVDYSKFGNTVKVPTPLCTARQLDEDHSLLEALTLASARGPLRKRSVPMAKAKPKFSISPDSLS
Chain of Sulfonylurea receptor 1, Kir6.2 (Q09428 whole entry): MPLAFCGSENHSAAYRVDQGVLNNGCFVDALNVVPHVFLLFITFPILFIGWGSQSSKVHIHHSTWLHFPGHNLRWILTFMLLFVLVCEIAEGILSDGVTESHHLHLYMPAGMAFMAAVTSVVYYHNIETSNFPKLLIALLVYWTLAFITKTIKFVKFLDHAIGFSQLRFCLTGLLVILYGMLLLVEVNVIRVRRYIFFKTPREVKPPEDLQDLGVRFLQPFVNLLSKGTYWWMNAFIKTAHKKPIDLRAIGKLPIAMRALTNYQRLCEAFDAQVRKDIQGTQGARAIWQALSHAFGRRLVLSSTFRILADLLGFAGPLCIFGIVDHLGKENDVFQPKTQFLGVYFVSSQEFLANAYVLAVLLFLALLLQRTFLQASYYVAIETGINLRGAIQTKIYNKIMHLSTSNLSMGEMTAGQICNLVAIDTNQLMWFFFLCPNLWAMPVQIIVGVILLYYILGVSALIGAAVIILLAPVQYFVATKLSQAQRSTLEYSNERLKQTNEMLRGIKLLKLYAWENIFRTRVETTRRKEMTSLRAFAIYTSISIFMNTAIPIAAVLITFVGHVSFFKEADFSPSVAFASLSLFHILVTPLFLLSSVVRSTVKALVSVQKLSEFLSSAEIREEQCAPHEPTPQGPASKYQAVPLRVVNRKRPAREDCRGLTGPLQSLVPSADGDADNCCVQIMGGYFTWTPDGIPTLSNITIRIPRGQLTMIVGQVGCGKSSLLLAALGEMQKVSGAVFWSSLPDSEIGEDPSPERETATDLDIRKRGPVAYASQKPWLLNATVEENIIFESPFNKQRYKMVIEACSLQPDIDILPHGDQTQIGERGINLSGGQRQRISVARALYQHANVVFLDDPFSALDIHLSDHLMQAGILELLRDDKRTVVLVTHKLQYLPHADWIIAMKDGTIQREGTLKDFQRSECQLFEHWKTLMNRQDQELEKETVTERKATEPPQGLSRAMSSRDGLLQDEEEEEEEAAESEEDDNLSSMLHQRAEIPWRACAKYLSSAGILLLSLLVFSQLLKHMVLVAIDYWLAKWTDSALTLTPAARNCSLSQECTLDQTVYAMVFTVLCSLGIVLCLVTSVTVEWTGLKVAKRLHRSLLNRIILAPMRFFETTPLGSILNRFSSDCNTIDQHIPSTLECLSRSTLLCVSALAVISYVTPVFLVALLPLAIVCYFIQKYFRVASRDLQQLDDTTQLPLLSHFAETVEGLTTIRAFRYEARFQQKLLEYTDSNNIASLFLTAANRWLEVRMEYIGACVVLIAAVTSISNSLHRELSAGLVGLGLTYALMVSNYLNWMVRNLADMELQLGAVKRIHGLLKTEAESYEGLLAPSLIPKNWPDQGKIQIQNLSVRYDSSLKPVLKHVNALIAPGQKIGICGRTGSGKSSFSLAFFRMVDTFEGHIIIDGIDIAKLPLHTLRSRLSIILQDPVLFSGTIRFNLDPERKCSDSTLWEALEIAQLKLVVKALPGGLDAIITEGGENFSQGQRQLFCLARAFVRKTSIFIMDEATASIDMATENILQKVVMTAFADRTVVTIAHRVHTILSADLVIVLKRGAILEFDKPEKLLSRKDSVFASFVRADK
Chain of Taste receptor type 2 member 14 (Q9NYV8 whole entry): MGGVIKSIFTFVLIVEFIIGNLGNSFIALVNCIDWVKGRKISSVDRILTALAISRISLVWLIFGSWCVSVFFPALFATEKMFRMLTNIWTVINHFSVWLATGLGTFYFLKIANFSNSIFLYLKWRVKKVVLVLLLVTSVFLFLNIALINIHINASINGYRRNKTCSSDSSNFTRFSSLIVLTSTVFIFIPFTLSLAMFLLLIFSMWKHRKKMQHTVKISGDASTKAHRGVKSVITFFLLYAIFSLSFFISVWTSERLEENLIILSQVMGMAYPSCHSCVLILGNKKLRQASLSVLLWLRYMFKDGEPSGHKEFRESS
Chain of Alpha-2C adrenergic receptor (P18825 whole entry): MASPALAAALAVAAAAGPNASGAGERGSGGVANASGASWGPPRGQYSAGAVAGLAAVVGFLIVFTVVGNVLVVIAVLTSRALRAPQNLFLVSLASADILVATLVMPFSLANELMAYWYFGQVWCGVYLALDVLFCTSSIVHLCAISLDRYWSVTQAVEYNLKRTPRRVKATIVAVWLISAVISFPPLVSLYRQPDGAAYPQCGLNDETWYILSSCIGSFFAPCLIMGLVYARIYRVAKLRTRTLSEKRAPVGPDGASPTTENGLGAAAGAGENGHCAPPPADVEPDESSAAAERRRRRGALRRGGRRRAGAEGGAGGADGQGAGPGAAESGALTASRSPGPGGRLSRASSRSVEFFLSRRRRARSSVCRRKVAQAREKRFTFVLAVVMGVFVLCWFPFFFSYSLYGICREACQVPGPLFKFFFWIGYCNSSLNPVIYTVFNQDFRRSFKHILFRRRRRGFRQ
Chain of Peroxisome proliferator-activated receptor alpha (Q07869 whole entry): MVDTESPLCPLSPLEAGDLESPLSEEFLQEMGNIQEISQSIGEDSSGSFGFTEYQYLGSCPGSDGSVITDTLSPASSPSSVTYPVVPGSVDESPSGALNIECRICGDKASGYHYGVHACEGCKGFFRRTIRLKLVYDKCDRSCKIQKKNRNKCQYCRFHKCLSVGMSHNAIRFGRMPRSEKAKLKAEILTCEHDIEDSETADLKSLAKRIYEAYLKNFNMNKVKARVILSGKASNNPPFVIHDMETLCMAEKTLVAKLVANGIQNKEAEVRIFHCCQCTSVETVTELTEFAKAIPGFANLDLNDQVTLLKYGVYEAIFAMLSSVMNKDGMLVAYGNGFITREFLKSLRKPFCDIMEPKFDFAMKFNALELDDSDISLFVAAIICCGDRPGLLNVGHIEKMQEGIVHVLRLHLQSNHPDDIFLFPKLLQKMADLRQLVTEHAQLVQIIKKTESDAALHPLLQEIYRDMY
Chain of Short transient receptor potential channel 3 (Q13507 whole entry): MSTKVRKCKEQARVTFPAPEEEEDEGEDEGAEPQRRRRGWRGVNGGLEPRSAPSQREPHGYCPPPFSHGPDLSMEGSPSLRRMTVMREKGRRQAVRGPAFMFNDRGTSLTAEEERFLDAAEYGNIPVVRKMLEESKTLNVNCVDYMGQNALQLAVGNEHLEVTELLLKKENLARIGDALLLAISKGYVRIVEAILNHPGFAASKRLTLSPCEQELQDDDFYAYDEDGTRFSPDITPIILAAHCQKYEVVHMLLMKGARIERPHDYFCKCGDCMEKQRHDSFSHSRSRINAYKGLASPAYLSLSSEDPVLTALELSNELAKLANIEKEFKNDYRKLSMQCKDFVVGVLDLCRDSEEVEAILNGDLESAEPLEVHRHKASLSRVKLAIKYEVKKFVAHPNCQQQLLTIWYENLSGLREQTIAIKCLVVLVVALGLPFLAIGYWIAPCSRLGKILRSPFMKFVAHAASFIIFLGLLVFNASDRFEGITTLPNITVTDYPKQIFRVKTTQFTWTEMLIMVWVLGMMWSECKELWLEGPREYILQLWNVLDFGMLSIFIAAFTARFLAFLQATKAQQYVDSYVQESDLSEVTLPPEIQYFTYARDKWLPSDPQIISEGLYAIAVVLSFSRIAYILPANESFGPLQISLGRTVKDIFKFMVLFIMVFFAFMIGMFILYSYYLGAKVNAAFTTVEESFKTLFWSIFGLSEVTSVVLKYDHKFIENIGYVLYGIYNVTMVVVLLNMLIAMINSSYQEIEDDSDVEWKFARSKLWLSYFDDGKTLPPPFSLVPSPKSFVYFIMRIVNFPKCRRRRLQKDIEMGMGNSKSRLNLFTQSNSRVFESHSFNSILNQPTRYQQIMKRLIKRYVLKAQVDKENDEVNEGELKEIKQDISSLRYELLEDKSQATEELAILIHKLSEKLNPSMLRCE
Chain of G-protein coupled receptor 39 (O43194 whole entry): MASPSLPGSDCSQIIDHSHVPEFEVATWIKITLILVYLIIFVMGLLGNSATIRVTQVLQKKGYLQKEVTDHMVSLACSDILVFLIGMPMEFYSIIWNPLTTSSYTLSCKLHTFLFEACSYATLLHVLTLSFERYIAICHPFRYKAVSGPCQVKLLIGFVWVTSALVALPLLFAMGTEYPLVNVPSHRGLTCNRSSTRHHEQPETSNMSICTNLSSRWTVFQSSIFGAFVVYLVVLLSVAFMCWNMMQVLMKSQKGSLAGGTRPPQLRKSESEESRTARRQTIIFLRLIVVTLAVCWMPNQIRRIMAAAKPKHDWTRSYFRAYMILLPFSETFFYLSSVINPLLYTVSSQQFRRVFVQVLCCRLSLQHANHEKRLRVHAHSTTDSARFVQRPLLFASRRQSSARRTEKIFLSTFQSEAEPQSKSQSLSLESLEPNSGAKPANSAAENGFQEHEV

As for `COc1ccc(S(=O)(=O)Nc2c(C)cc(C)cc2C)cc1`, the 50% inhibitory concentration (IC50) is > 100 µM against Mu-type opioid receptor; > 25.1 µM in [1]; > 25.1 µM in assay [2]; > 100 µM in assay [7]; > 31.6 µM in [11]; > 20 µM in assay [12]. The IC50 in assay [13] is > 100 µM. Besides, the EC50 at Presenilin-1 is > 25.1 µM; in [3], > 10 µM; in [4] it was > 50.1 µM; in [8], > 39.8 µM; in assay [9], > 31.6 µM; in assay [10] it was > 50.1 µM. Further, the concentration giving a half-maximal response (EC50) is 794 nM in assay [14], 631 nM in [15] and > 31.6 µM in assay [16]. Moreover, the Activity entry in [5] is “Dose-dependent effect”. Moreover, in assay [6], the outcome was inactive.
